In the library only some 1.2% were active in any assay of this set; here they are far more common.
proCasp7 act: counter-screen for procaspase-3 activators: activators of human procaspase-7. P55210. recombinant procaspase-7, Ac-DEVD-pNA absorbance 405 nm; D23A/D198A/D206A triple mutant, cannot self-cleave; scale: DMSO 0, 5 µM enzyme 100. activation, % at 8.5 µM. 330,000 tested, 0.093% active;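 active means percent activation above the screen-wide mean plus 3 SD, cut at about 25% in these data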
Target sequence (P55210 whole entry D23A/D198A/D206A): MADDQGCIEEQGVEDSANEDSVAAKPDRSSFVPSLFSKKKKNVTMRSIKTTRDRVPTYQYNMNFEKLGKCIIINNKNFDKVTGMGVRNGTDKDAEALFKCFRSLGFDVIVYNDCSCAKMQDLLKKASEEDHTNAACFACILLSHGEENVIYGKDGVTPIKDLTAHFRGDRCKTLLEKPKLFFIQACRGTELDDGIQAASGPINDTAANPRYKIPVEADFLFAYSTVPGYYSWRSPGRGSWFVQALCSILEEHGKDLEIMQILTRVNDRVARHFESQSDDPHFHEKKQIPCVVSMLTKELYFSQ
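Assay system: Uncleavable procaspase-7 mutant enzyme; Input: 2 µM procaspase-7 mutant as dispensed; Also added: DEVD-pNA substrate; Medium: Zinc-free HEPES pH 7.4 with 300 mM NaCl, 0.01% Triton X-100; Timing: 1 h compound preincubation, 2 h substrate cleavage, 25 °C; Measured by: Epi-absorbance of released pNA at 405 nm, two timepoints.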
PP1 counter: blocks human PP1-alpha phosphatase, a PP5 counter-screen. AID 2235. 320,000 tested, 0.9% active. inhibition, % at 6.7 µM. purified PP1alpha, OMFP fluorescence. P62136;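 active means inhibition above the mean inhibition of all tested compounds plus 3 SD, computed separately for each screening campaign, cut at about 15% in these data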
Target sequence (P62136 whole entry, looked up): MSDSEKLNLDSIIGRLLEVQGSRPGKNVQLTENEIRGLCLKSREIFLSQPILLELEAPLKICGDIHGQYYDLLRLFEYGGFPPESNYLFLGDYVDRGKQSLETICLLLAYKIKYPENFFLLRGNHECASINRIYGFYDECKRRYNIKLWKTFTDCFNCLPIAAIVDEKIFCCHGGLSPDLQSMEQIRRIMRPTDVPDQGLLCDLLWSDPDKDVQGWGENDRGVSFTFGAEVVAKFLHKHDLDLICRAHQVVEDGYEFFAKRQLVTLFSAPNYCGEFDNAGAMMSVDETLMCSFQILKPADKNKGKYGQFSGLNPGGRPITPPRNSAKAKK
PP5 inh: blocks human protein phosphatase 5 activity | P53041 | purified PP5c, OMFP substrate fluorescence | inhibition, % at 6.7 µM | 320,000 tested, 0.18% active | AID 1987;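 active means inhibition above the campaign's mean inhibition across all tested compounds plus 3 SD, cut at about 9.5% in these data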;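 further: 0% = DMSO only and 100% = 100 µM cantharidin control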
procasp3 activ: activators of human procaspase-3. P42574. recombinant procaspase-3 D3A, Ac-DEVD-pNA absorbance 405 nm. activation, % at 8.5 µM. 330,000 tested, 0.11% active;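 active means activation above the mean of all tested compounds plus 3 SD, cut at about 21% in these data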;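 further: 0% = DMSO alone and 100% = DMSO wells spiked with extra 5 µM PC-3 D3A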
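Evaluation: percent activation relative to control range; Material: Procaspase-3 D3A mutant, all three cleavage aspartates alanine; Compound: single dose, 8.5 µM nominal compound, 0.8% DMSO; Replication: one well per compound; Signal: absorbance at 405 nm, 0 and 120 min; Schedule: 1 h preincubation plus 2 h reaction at 25 °C.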
PP1 confirm: human PP1 phosphatase inhibition, confirmation; inhibition, % at 6.7 µM; shares compounds with PP1 counter; 1,900 tested, 52% active; purified PP1alpha, OMFP substrate fluorescence;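 active means mean PP1 inhibition above a set limit taken from the earlier primary screen, cut at about 15% in these data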
PP5 inh counter: inhibits human PP5 phosphatase in PP1 counter-screen; purified PP5c, OMFP fluorescence; AID 2360; inhibition, % at 6.7 µM; shares compounds with PP1 counter; 1,900 tested, 4% active;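 active means mean PP5 inhibition over triplicate wells above about 9.5% taken from the earlier PP1 screen, limit read from the data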
* marks the source's active call; other numbers are inactive results; . = no result shown.

SMILES | proCasp7 act | PP1 counter | PP5 inh | procasp3 activ | PP1 confirm | PP5 inh counter
COC(=O)C(C(C)C)N(Cc1cc(OC)cc(OC)c1)S(=O)(=O)CCl (stereo unspecified) | 2 | . | . | 1 | . | .
O=C(CCC(=O)Nc1cccnc1)Nc1cccnc1 | 1 | 2 | 4 | -14 | . | .
O=c1[nH]c(/C=C/c2ccccc2Cl)nc2ccccc12 | 2 | 18* | 0 | 2 | 25* | -6
Cc1cc(C)c(NC(=O)CSc2nc3ccc(NC(=O)CSc4nnnn4Cc4ccccc4)cc3s2)c(C)c1 | 13 | 20* | -2 | -4 | 31* | -5
O=C(CC1S/C(=N/N=C/c2cccs2)NC1=O)Nc1ccc(Cl)c(Cl)c1 (stereo unspecified) | 15 | -1 | 1 | 7 | . | .
COc1cccc(C2C3=C(N=c4s/c(=C\c5ccc(O)cc5)c(=O)n42)c2ccccc2CC3)c1OC (stereo unspecified) | 9 | -1 | 2 | 1 | . | .
O=C(COc1ccccc1)N1CCN(c2ccccc2)CC1 | 5 | -4 | 0 | 3 | . | .
O=C(Nc1cccc([N+](=O)[O-])c1)c1cc2ccccc2cc1O | -8 | 23* | 1 | 2 | 19* | -1
Cc1ccc(C)c(NC(=O)CSc2nnc(-c3ccccc3)o2)c1 | 0 | -8 | 1 | 3 | . | .
C#CCn1c(=NC(=O)c2ccccc2[N+](=O)[O-])sc2cc(S(C)(=O)=O)ccc21 | -3 | -3 | 1 | -2 | . | .
O=C(NCC1CCCC(CNC(=O)Nc2ccc(Cl)cn2)C1)Nc1ccc(Cl)cn1 (stereo unspecified) | 1 | 19* | 6 | 7 | 13 | 5
NS(=O)(=O)c1ccc(N=Nc2ccc(O)c3ncccc23)cc1 | -6 | 51* | 4 | -13 | 37* | -2
CCOC(=O)c1c(NC(=O)COC)sc2c1CCCC2 | 1 | -1 | 4 | -4 | . | .
Nc1c(C(=O)NC2CC2)sc2nc3c(c(-c4ccco4)c12)CC/C3=C/c1ccco1 | -12 | 54* | 1 | -12 | 21* | 5
CC(NC(=O)COc1ccc(S(=O)(=O)N2CCOCC2)cc1)c1ccccc1 (stereo unspecified) | 8 | -1 | 2 | -1 | . | .
NNC(=O)c1ccc(COc2ccc3ccccc3c2)cc1 | -1 | 21* | -2 | 8 | 9 | -2
O=C(COC(=O)c1ncc(Cl)c(Cl)c1Cl)NCCc1ccccc1 | 7 | -10 | 0 | -9 | . | .
O=C(CN1C(=O)NC2(CCCC2)C1=O)N1CCN(c2ccccc2O)CC1 | -3 | 18* | -1 | 7 | -6 | -3
CCOC(=O)C1CCN(C(=O)CCc2c(C)nc3cc(-c4ccccc4)nn3c2C)CC1 | -5 | -3 | 3 | -6 | . | .
Cc1cc(-c2nnco2)c(C)n1-c1ccc(F)cc1 | 1 | -2 | -1 | 2 | . | .
COc1ccccc1/C=C(\NC(=O)c1ccc(OC)c(OC)c1)C(=O)Nc1cc([N+](=O)[O-])ccc1C | -22 | 4 | 3 | 2 | . | .
Cc1ccc(C(=O)C(C)OC(=O)CN2C(=O)NC3(CCCC3)C2=O)cc1 (stereo unspecified) | 6 | 0 | -2 | -5 | . | .
CCc1ccc(NC(=O)Cn2c(=O)c3cccn3c3ccccc32)cc1 | -4 | 22* | 0 | -7 | 18* | -1
O=C(O)COc1ccccc1/C=N/Nc1ccc(S(=O)(=O)Nc2ccc(Cl)cc2)cc1[N+](=O)[O-] | -18 | 19* | 4 | -4 | 14 | -3
CC1CCN(Cc2c(C(=O)N/N=C/c3ccccc3O)nnn2-c2nonc2N)CC1 | -79 | 22* | 0 | -82 | 17* | -5
SMILES | proCasp7 act | PP1 counter | PP5 inh | procasp3 activ | PP1 confirm | PP5 inh counter
O=C(CSc1ccc2nnc(-c3ccc(Cl)cc3)n2n1)N1CCCc2ccccc21 | 7 | 24* | 2 | 5 | 13 | -6
Cc1cc(Cl)ccc1NC(=O)CN1C(=O)C(=O)N(C2CCCC2)C1=O | 11 | 0 | 5 | 9 | . | .
Cc1nn(-c2ccccn2)c2c1C(c1ccccc1Cl)C1=C(N2)c2ccccc2C1=O (stereo unspecified) | 12 | 4 | -1 | 7 | . | .
O=C1CC(=O)N(Cc2ccco2)C(=O)N1 | -13 | 58* | 2 | 9 | 1 | 1
COc1cccc(C2C3=C(N=c4s/c(=C\c5ccc(OCC(=O)O)cc5)c(=O)n42)c2ccccc2CC3)c1 (stereo unspecified) | -5 | 23* | 2 | -9 | 7 | -2
CC1=C(C(=O)Nc2ccccc2)C(c2ccc(C)cc2)N=C(Nc2nc3ccccc3o2)N1 (stereo unspecified) | -2 | 23* | -2 | -3 | 25* | 0
CSCCC(NS(=O)(=O)c1ccc2c(c1)OCCO2)C(=O)N(C)Cc1ccccc1F (stereo unspecified) | 7 | 2 | 2 | 8 | . | .
COC(=O)CCC(=O)OC1(C)C(=O)C2=CN(CCCOC(C)C)C(c3ccc(OC)cc3)=CC2=C(Br)C1=O (stereo unspecified) | -42 | 13 | -1 | -13 | . | .
O=c1c2ccccc2nc(/C=C/c2ccccc2)n1CCc1ccccc1 | 9 | 5 | 2 | -6 | . | .
CC(C)=NNC(=O)c1c(O)c2ccccc2[nH]c1=O | -21 | 21* | -2 | -7 | 9 | -2
CCOc1ncccc1C(=O)OCC(=O)Nc1ccc(-c2nc3ccc(C)cc3s2)cc1 | 8 | 19* | 0 | -8 | 29* | 0
COC(=O)C1=C(CSc2nc3c(cc2C#N)CN(C)CC3)OC(N)=C(C#N)C1c1ccc(F)cc1 (stereo unspecified) | -19 | 18* | 5 | -14 | 5 | 5
CCOC(=O)Cc1cc(=O)n2[nH]c(C)c(-c3ccc(Cl)cc3)c2n1 | -10 | 25* | 3 | 7 | 18* | -5
Cc1cc(/C=N/NC(N)=S)c(C)n1-c1cccc(Cl)c1 | -14 | 60* | 0 | 2 | 1 | 1
CCCOC(=O)Nc1c(C)cccc1C(C)C | -6 | -2 | -1 | 4 | . | .
CCCCCCCCCCOC(=O)Cn1c(COc2ccc(Cl)cc2)[n+](C)c2ccccc21 | 9 | 48* | 6 | -3 | 21* | 2
O=C(Nc1ccc(N2CCCC2)cc1)c1cc2ccccc2o1 | 3 | 33* | 0 | 5 | -5 | 1
C/C(=N/NC(=O)c1cc2ccccc2cc1O)C1C(=O)c2ccccc2C1=O | -15 | 24* | 6 | -7 | 17* | -4
NC(=O)c1cccn1-c1ncc(C(F)(F)F)cc1Cl | 7 | -1 | -3 | 1 | . | .
CCn1c2ccccc2c2cc(NC(=O)COC(=O)c3ccc(NC(=O)CC#N)cc3)ccc21 | 0 | 64* | 0 | 1 | 46* | -4
CCOc1cc(/C=N/N=C(N)N)ccc1OCc1ccc(Cl)cc1 | -3 | 19* | 4 | -7 | 11 | 0
COc1c(OC(C)=O)ccc(/C=C/c2ccc3cccc(OC)c3n2)c1[N+](=O)[O-] | -9 | 0 | 3 | 6 | . | .

From PubChem
